# Measurements as given in ChEMBL document CHEMBL1275294, “Synthesis and anticancer activity evaluation of 4-thiazolidinones containing benzothiazole moiety” (2010).
# Active and inactive are the calls of the source. The calls are words filed in the database; no cut-off is given here.
# What was measured:
# [1] = Anticancer activity against human NCI60 cells assessed as cell growth at 10 uM after 48 hrs by SRB assay; format: functional; conditions: NCI60, 48 h, read-out: Activity
# Procedure, shortened: (§1)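 NCI primary screen: compound added at a single concentration of 10^-5 M to the human tumor cell line panel, 48 h incubation, end-point by sulforhodamine B protein staining read spectrophotometrically. Result expressed as percent growth of treated cells relative to untreated control cells.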
# [2] = system: RPMI-8226; assay: Anticancer activity against human RPMI8226 cells assessed as cell growth at 10 uM after 48 hrs by SRB assay; format: functional; conditions: RPMI-8226, 48 h, read-out: Activity; procedure, shortened: as §1
# [3] = system: NCI60; assay: Anticancer activity against human NCI60 cells assessed as cell growth inhibition after 48 hrs by SRB assay; format: functional, cell-based
# Procedure, shortened: (§2)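 NCI full panel of about 60 human tumor cell lines, five 10-fold dilutions from 10^-4 to 10^-8 M, 48 h continuous exposure, SRB protein assay read spectrophotometrically. Percent growth from time-zero, untreated-control and treated absorbances. GI50 is the molar concentration giving 50% net growth inhibition, TGI total inhibition, LC50 50% net cell death. Mean graph midpoints include insensitive lines at the top concentration.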
# [4] = system: UO-31; assay: Anticancer activity against human UO31 cells assessed as cell growth at 10 uM after 48 hrs by SRB assay; format: functional; conditions: UO-31, 48 h, read-out: Activity; procedure, shortened: as §1
# [5] = system: HOP-92; assay: Anticancer activity against human HOP92 cells assessed as cell growth at 10 uM after 48 hrs by SRB assay; format: functional; conditions: HOP-92, 48 h, read-out: Activity; procedure, shortened: as §1
# [6] = system: A498; assay: Growth inhibition of human A498 cells after 48 hrs by SRB assay; format: functional; conditions: A498, 48 h; procedure, shortened: as §2
# [7] = system: RPMI-8226; assay: Growth inhibition of human RPMI8226 cells after 48 hrs by SRB assay; format: functional; conditions: RPMI-8226, 48 h; procedure, shortened: as §2
# [8] = system: KM12; assay: Growth inhibition of human KM12 cells after 48 hrs by SRB assay; format: functional; conditions: KM12, 48 h; procedure, shortened: as §2
# [9] = system: SNB-75; assay: Growth inhibition of human SNB75 cells after 48 hrs by SRB assay; format: functional; conditions: SNB-75, 48 h; procedure, shortened: as §2
# [10] = system: BT-549; assay: Growth inhibition of human BT549 cells after 48 hrs by SRB assay; format: functional; conditions: BT-549, 48 h; for TGI: read-out: pTGI (converted); procedure, shortened: as §2
# [11] = system: NCI-H226; assay: Growth inhibition of human NCI-H226 cells after 48 hrs by SRB assay; format: functional; conditions: NCI-H226, 48 h; procedure, shortened: as §2
# [12] = system: SR; assay: Anticancer activity against human SR cells assessed as cell growth at 10 uM after 48 hrs by SRB assay; format: functional; conditions: read-out: Activity; procedure, shortened: as §1
# [13] = system: DU-145; assay: Growth inhibition of human DU145 cells after 48 hrs by SRB assay; format: functional; conditions: DU-145, 48 h; procedure, shortened: as §2
# [14] = system: OVCAR-3; assay: Growth inhibition of human OVCAR-3 cells after 48 hrs by SRB assay; format: functional; conditions: OVCAR-3, 48 h; procedure, shortened: as §2
# [15] = system: U-251; assay: Growth inhibition of human U251 cells after 48 hrs by SRB assay; format: functional; conditions: U-251, 48 h; for TGI: read-out: pTGI (converted); procedure, shortened: as §2
# [16] = system: SW-620; assay: Growth inhibition of human SW620 cells after 48 hrs by SRB assay; format: functional; conditions: SW-620, 48 h; procedure, shortened: as §2
# [17] = system: HL-60(TB); assay: Growth inhibition of human HL-60(TB) cells after 48 hrs by SRB assay; format: functional; conditions: HL-60, 48 h
# Procedure, shortened: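 NCI 60-cell-line screen, five 10-fold dilutions of the compound, 48-h continuous drug exposure. Cell growth is measured with the sulforhodamine B protein stain and read spectrophotometrically against untreated controls and a time-zero plate (Tz). GI50 is the molar concentration giving 50% net growth inhibition. Values outside the tested range are reported as above or below the extreme concentration.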
# [18] = system: SK-MEL-28; assay: Growth inhibition of human SK-MEL-28 cells after 48 hrs by SRB assay; format: functional; conditions: SK-MEL-28, 48 h; procedure, shortened: as §2
# [19] = system: LOX IMVI; assay: Growth inhibition of human LOXIMVI cells after 48 hrs by SRB assay; format: functional; procedure, shortened: as §2
# [20] = system: RXF 393; assay: Anticancer activity against human RXF393 cells assessed as cell growth at 10 uM after 48 hrs by SRB assay; format: functional; conditions: RXF 393, 48 h, read-out: Activity; procedure, shortened: as §1
# [21] = system: SNB-19; assay: Growth inhibition of human SNB19 cells after 48 hrs by SRB assay; format: functional; conditions: SNB-19, 48 h; procedure, shortened: as §2
# [22] = system: MCF7; assay: Growth inhibition of human MCF7 cells after 48 hrs by SRB assay; format: functional; conditions: MCF7, 48 h; procedure, shortened: as §2
# [23] = system: HCT-116; assay: Growth inhibition of human HCT116 cells after 48 hrs by SRB assay; format: functional; conditions: HCT-116, 48 h; procedure, shortened: as §2
# [24] = system: NCI-H23; assay: Growth inhibition of human NCI-H23 cells after 48 hrs by SRB assay; format: functional; conditions: NCI-H23, 48 h; procedure, shortened: as §2
# [25] = system: MDA-MB-435; assay: Growth inhibition of human MDA-MB-435 cells after 48 hrs by SRB assay; format: functional; conditions: MDA-MB-435, 48 h; procedure, shortened: as §2
# [26] = system: SF-295; assay: Growth inhibition of human SF295 cells after 48 hrs by SRB assay; format: functional; conditions: SF-295, 48 h; procedure, shortened: as §2
# [27] = Growth inhibition of human NCI-ADR-RES cells after 48 hrs by SRB assay; format: functional; procedure, shortened: as §2
# [28] = system: HOP-92; assay: Growth inhibition of human HOP92 cells after 48 hrs by SRB assay; format: functional; conditions: HOP-92, 48 h; procedure, shortened: as §2
# [29] = system: SF-539; assay: Growth inhibition of human SF539 cells after 48 hrs by SRB assay; format: functional; conditions: SF-539, 48 h; procedure, shortened: as §2
# [30] = system: OVCAR-4; assay: Growth inhibition of human OVCAR4 cells after 48 hrs by SRB assay; format: functional; conditions: OVCAR-4, 48 h; procedure, shortened: as §2
# [31] = system: PC-3; assay: Growth inhibition of human PC3 cells after 48 hrs by SRB assay; format: functional; conditions: PC-3, 48 h; procedure, shortened: as §2
# [32] = system: T47D; assay: Growth inhibition of human T47D cells after 48 hrs by SRB assay; format: functional; procedure, shortened: as §2
# [33] = system: ACHN; assay: Growth inhibition of human ACHN cells after 48 hrs by SRB assay; format: functional; procedure, shortened: as §2
# [34] = system: UACC-62; assay: Growth inhibition of human UACC62 cells after 48 hrs by SRB assay; format: functional; conditions: UACC-62, 48 h; procedure, shortened: as §2
# [35] = system: SNB-75; assay: Anticancer activity against human SNB75 cells assessed as cell growth at 10 uM after 48 hrs by SRB assay; format: functional; conditions: SNB-75, 48 h, read-out: Activity; procedure, shortened: as §1
# [36] = system: SF-295; assay: Anticancer activity against human SF295 cells assessed as cell growth at 10 uM after 48 hrs by SRB assay; format: functional; conditions: SF-295, 48 h, read-out: Activity; procedure, shortened: as §1
smiles,measurement,setting,value
CCOC(=O)c1ccc(NC(=O)COc2ccc(Cl)cc2/C=C2\SC(=S)N(Nc3nc4ccccc4s3)C2=O)cc1,growth at 10 µM,[1],74.7%
same,growth at 10 µM,[2],20%
same,growth inhibition (GI),[3],inactive
COc1ccc(NC(=O)COc2ccc(/C=C3\SC(=S)N(Nc4nc5ccccc5s4)C3=O)cc2OC)cc1,growth at 10 µM,[1],107%
same,growth at 10 µM,[4],78.6%
same,growth inhibition (GI),[3],inactive
COc1ccc(/C=C2\S/C(=N/c3nc4ccc(C)cc4s3)NC2=O)cc1,growth at 10 µM,[1],106%
same,growth at 10 µM,[4],80.4%
same,growth inhibition (GI),[3],inactive
Cc1ccc2nc(/N=C3\NC(=O)/C(=C/c4cc(Cl)ccc4OCC(N)=O)S3)sc2c1,growth at 10 µM,[1],91.8%
same,growth at 10 µM,[5],51.4%
same,growth inhibition (GI),[3],inactive
COc1ccc(NC(=O)COc2ccc(Cl)cc2/C=C2\SC(=S)N(Nc3nc4ccccc4s3)C2=O)cc1,GI50,[6],2.57 µM
same,TGI,[6]; read-out: pTGI (converted),5.75 µM
same,growth at 10 µM,[1],50.4%
same,GI50,[7],5.37 µM
same,TGI,[7]; read-out: pTGI (converted),12.9 µM
same,GI50,[8],2.24 µM
same,TGI,[8]; read-out: pTGI (converted),4.9 µM
same,GI50,[9],1.58 µM
same,TGI,[9]; read-out: pTGI (converted),9.55 µM
same,GI50,[10],3.02 µM
same,TGI,[10],8.91 µM
same,GI50,[11],2.95 µM
same,TGI,[11]; read-out: pTGI (converted),6.92 µM
same,growth at 10 µM,[12],-71.5%
same,GI50,[13],2.09 µM
same,TGI,[13]; read-out: pTGI (converted),3.98 µM
same,GI50,[14],2 µM
same,TGI,[14]; read-out: pTGI (converted),3.72 µM
same,growth inhibition (GI),[3],Active
same,GI50,[15],2.95 µM
same,TGI,[15],9.33 µM
same,GI50,[16],2.45 µM
same,TGI,[16]; read-out: pTGI (converted),6.31 µM
same,GI50,[17],2.29 µM
same,TGI,[17]; read-out: pTGI (converted),6.92 µM
same,GI50,[18],2.19 µM
same,TGI,[18]; read-out: pTGI (converted),4.47 µM
same,GI50,[19],1.66 µM
same,TGI,[19]; read-out: pTGI (converted),3.24 µM
COc1cc(/C=C2\SC(=S)N(Nc3nc4ccccc4s3)C2=O)ccc1O,growth at 10 µM,[1],97.7%
same,growth inhibition (GI),[3],inactive
same,growth at 10 µM,[20],-0.71%
CCN(CC)c1ccc(/C=C2\SC(=S)N(Nc3nc4ccccc4s3)C2=O)cc1,growth at 10 µM,[1],98.5%
same,growth at 10 µM,[4],77.3%
same,growth inhibition (GI),[3],inactive
COc1ccc(NC(=O)COc2ccc(Cl)cc2/C=C2\S/C(=N/c3nc4ccc(C)cc4s3)NC2=O)cc1,GI50,[21],5.5 µM
same,TGI,[21]; read-out: pTGI (converted),25.1 µM
same,GI50,[22],4.27 µM
same,TGI,[22]; read-out: pTGI,> 100 µM
same,growth at 10 µM,[1],-36.9%
same,GI50,[23],4.57 µM
same,TGI,[23]; read-out: pTGI (converted),34.7 µM
same,GI50,[24],7.76 µM
same,TGI,[24]; read-out: pTGI (converted),25.1 µM
same,GI50,[25],10 µM
same,TGI,[25]; read-out: pTGI (converted),34.7 µM
same,GI50,[10],6.03 µM
same,TGI,[10],27.5 µM
same,GI50,[26],3.39 µM
same,TGI,[26]; read-out: pTGI (converted),15.5 µM
same,GI50,[27],6.76 µM
same,TGI,[27]; read-out: pTGI,> 100 µM
same,GI50,[28],0.457 µM
same,TGI,[28]; read-out: pTGI (converted),10.2 µM
same,GI50,[29],1.78 µM
same,TGI,[29]; read-out: pTGI (converted),3.63 µM
same,GI50,[30],6.03 µM
same,TGI,[30]; read-out: pTGI,> 100 µM
same,GI50,[31],4.9 µM
same,TGI,[31]; read-out: pTGI,> 100 µM
same,GI50,[32],4.79 µM
same,TGI,[32]; read-out: pTGI,> 100 µM
same,growth inhibition (GI),[3],Active
same,GI50,[33],6.46 µM
same,TGI,[33]; read-out: pTGI (converted),66.1 µM
same,GI50,[15],5.01 µM
same,TGI,[15],20 µM
same,GI50,[34],5.37 µM
same,TGI,[34]; read-out: pTGI (converted),39.8 µM
same,growth at 10 µM,[35],-86.5%
Cc1ccc2nc(/N=C3\NC(=O)/C(=C/c4ccc(Cl)cc4)S3)sc2c1,growth at 10 µM,[1],56.5%
same,growth inhibition (GI),[3],inactive
same,growth at 10 µM,[36],4.01%
CCN(CC)c1ccc(/C=C2\S/C(=N/c3nc4ccc(C)cc4s3)NC2=O)cc1,growth at 10 µM,[1],69%
same,growth inhibition (GI),[3],inactive
same,growth at 10 µM,[36],22.5%
